Screens (PubChem BioAssay)
LEDGF integ inh – blockers of LEDGF/p75-dependent integrase strand transfer – biochemical, TR-FRET, high throughput, primary screen | TR-FRET IN-LEDGF/p75 DNA integration, Eu/Cy5 | inhibition, % at 3.7 µM | 370,000 tested, 0.64% active;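 active = inhibition above the screen-wide mean plus 3 SD, cut at about 13% in these data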;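 also: signal is the Cy5 over europium emission ratio at 671 and 618 nm; 0% = plate median of compound wells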
MBD2 inh – inhibitors of MBD2 binding to methylated DNA, primary screen, biochemical, TR-FRET, DNA-binding domain, human; AID 686964, 2013; 370,000 tested, 0.31% active; MBD2 binding to methylated oligonucleotide; Methyl-CpG-binding domain protein 2 (Homo sapiens), Q9UBB5; inhibition, % at 4.4 µM; in the data active = inhibition above about 13%
TDP2 absorb – human TDP2 enzyme inhibitors, primary screen, biochemical, epi absorbance, recombinant enzyme | Tyrosyl-DNA phosphodiesterase 2 (Homo sapiens), O95551 | T5PNP hydrolysis, p-nitrophenol absorbance 415 nm | inhibition, % at 12.8 µM | 370,000 tested, 0.34% active;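 active = inhibition above the mean of all tested compounds plus 3 SD, set per campaign, cut at about 25% in these data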;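 also: 0% = DMSO with enzyme and 100% = buffer with substrate but no TDP2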
Target sequence (O95551 whole entry, looked up): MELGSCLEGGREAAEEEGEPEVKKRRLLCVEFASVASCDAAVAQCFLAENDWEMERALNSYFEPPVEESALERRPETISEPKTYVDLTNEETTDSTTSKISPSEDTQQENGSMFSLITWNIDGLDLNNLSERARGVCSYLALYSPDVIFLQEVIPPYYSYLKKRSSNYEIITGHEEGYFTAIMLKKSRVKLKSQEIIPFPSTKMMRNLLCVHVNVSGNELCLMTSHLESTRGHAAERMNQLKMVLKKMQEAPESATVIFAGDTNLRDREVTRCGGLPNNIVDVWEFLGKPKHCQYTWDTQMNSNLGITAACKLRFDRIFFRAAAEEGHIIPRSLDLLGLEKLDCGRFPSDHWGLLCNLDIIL
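System – recombinant human TDP2 · Quantity – TDP2 enzyme at 120 nM final · Doses – single concentration, 12.8 µM nominal, with 1% DMSO · Incubation – 2 h at 37 °C · Measured by – epi absorbance of p-nitrophenol freed from T5PNP by hydrolysis · Read-out – % inhibition relative to enzyme-containing and enzyme-free wells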
Rin1 Abl inh – inhibitors of Rin1-Abl protein binding, primary screen, biochemical, TR-FRET. AID 588664, 2011. 360,000 tested, 0.4% active. Tyrosine-protein kinase ABL1 (Homo sapiens) + Ras and Rab interactor 1 (Homo sapiens), …. inhibition, % at 7.35 µM; in the data active = inhibition above about 5%, passing the limit was not always enough
UHRF1 binding – UHRF1 methylated DNA binding inhibitors, primary screen, counter-screen for MBD2 inhibitor project, biochemical, TR-FRET, human UHRF1, single concentration; E3 ubiquitin-protein ligase UHRF1 (Homo sapiens), Q96T88; UHRF1 binding to methylated oligo; inhibition, % at 4.4 µM; 370,000 tested, 0.75% active; AID 687016, 2013; in the data active = inhibition above about 21%;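 also: UHRF1 SRA domain binding a hemimethylated CpG hairpin DNA probe; 0% = median of test compound wells and 100% = reference inhibitor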
Rin1 Abl conf – Rin1-Abl binding inhibitor retest, confirmation, biochemical, TR-FRET; shares compounds with Rin1 Abl inh; 1,300 tested, 49% active; purified proteins; inhibition, % at 7.35 µM
GFP quencher – GFP fluorescence inhibitors and quenchers, artefact control for Rin1-Abl interaction inhibitor project, biochemical; inhibition, % at 6.75 µM; 1,300 tested, 8.5% active; AID 602125, 2011; shares compounds with Rin1 Abl inh; inhibitors/quenchers counterscreen;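 also: ABL1-eGFP fusion protein alone without its partner RIN1-SBP; 0% = protein with vehicle and 100% = wells lacking protein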
GFP quench DR – GFP fluorescence inhibitors and quenchers, dose response, artefact control for Rin1-Abl interaction inhibitor project, biochemical. shares compounds with Rin1 Abl inh. GFP fluorescence interference/quenching counterscreen. IC50, µM. 230 tested, under 10 active; call rule not given here;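 also: ABL1-eGFP fusion protein alone without its RIN1 binding partner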
Active calls of the source: *. An excerpt weighted towards active compounds, which were near 1.9% of everything screened. Rule as the data show it, unless noted: active = inhibition above about 6.5%; inactive = the rest.

What do the screens show for `Cc1ccc(C2/C(=C(\O)c3ccc4c(c3)OCCO4)C(=O)C(=O)N2Cc2cccnc2)cc1` (configuration not stated)?
LEDGF integ inh: 0; MBD2 inh: 1; TDP2 absorb: 0; Rin1 Abl inh: -8; UHRF1 binding: -3

What do the screens show for `CN(Cc1ccccc1)c1cc2c(c3c1ccn3C)C1CCC2O1` (configuration not stated)?
LEDGF integ inh: -2; MBD2 inh: -8; TDP2 absorb: 4; Rin1 Abl inh: -1; UHRF1 binding: 0

Results for CCCN1CCS(=O)(=O)N(Cc2cn(Cc3ccccc3)nn2)C(C(=O)OC)C1 (configuration not stated) ?
LEDGF integ inh: 8; MBD2 inh: 2; TDP2 absorb: -14; UHRF1 binding: 17

Results for CCN(C(=O)COC(=O)c1cc(Cl)ccc1OC)c1c(N)n(Cc2ccccc2)c(=O)[nH]c1=O ?
LEDGF integ inh: -2; MBD2 inh: -3; TDP2 absorb: -2; Rin1 Abl inh: 8.7*; UHRF1 binding: -4; Rin1 Abl conf: -3; GFP quencher: 2

Results for CC(C)n1cc(CN2CCC(C(=O)Nc3cccc(-c4cccc(Cl)c4)c3)CC2)cn1 ?
LEDGF integ inh: -6; MBD2 inh: 12; TDP2 absorb: -8; Rin1 Abl inh: 11*; UHRF1 binding: 4; Rin1 Abl conf: 25*; GFP quencher: -1; GFP quench DR: >68

How did Nc1c(C(=O)NCc2ccc3c(c2)OCO3)nnn1Cc1ccc(Br)cc1 do in these assays?
LEDGF integ inh: -5; MBD2 inh: -3; TDP2 absorb: -9; Rin1 Abl inh: -1; UHRF1 binding: -1

Results for COC(=O)[C@@]12CCCCC=C1N(CCc1ccc(Cl)cc1)C(=O)[C@H]2CC(=O)NCc1cccc(C(F)(F)F)c1 ?
LEDGF integ inh: 0; MBD2 inh: -3; TDP2 absorb: 0; UHRF1 binding: 0

Results for CC(=O)c1cc(CN2CCCCC2)cc(OC(C)C)c1 ?
LEDGF integ inh: -1; MBD2 inh: 6; TDP2 absorb: -3; Rin1 Abl inh: 4; UHRF1 binding: 3

Results for CSc1ccc(/C=C(\C#N)C(=O)NC2CCCCC2C)cc1 (configuration not stated) ?
LEDGF integ inh: -2; MBD2 inh: -4; TDP2 absorb: 0; Rin1 Abl inh: -1; UHRF1 binding: 5

What do the screens show for `CC1(C(=O)Nc2ccc3c(c2)OCO3)Cc2c(-c3cccc(C(N)=O)c3)ccnc2O1` (configuration not stated)?
LEDGF integ inh: 0; MBD2 inh: 2; TDP2 absorb: -3; Rin1 Abl inh: 8.8*; UHRF1 binding: -1; Rin1 Abl conf: 7.8*; GFP quencher: -2

What do the screens show for `O=C(NC(NC(=S)Nc1ccccc1C(=O)O)C(Cl)(Cl)Cl)c1ccco1` (configuration not stated)?
LEDGF integ inh: 0; MBD2 inh: 2; TDP2 absorb: 5; Rin1 Abl inh: 7.0*; UHRF1 binding: 2; Rin1 Abl conf: 0; GFP quencher: 1

What do the screens show for `CCC(=O)Nc1cccc(NC(=S)NC(=O)c2ccccc2Cl)c1`?
LEDGF integ inh: 4; MBD2 inh: -1; TDP2 absorb: 0; Rin1 Abl inh: 1; UHRF1 binding: 4

What do the screens show for `CC(CCN1CCC(C(O)(c2ccccc2)c2ccccc2)CC1)Oc1cc(F)cc(F)c1` (configuration not stated)?
LEDGF integ inh: 3; MBD2 inh: 8; TDP2 absorb: -9; UHRF1 binding: -1

How did Oc1ccc(/C=N/Nc2ccnc3cc(Cl)ccc23)cc1O do in these assays?
LEDGF integ inh: -2; MBD2 inh: -5; TDP2 absorb: -8; Rin1 Abl inh: 11*; UHRF1 binding: -11; Rin1 Abl conf: 6; GFP quencher: 3

Results for O=C1OC(/C=C/c2ccccc2)=NC/1=C/C=C/c1ccccc1 ?
LEDGF integ inh: 1; MBD2 inh: 0; TDP2 absorb: 11; Rin1 Abl inh: 1; UHRF1 binding: 2

What do the screens show for `Cc1cc(C)c(CN2CCN(CCCn3ccc(NC(=O)OCc4ccccc4)nc3=O)CC2)c(C)c1`?
LEDGF integ inh: 3; MBD2 inh: 0; TDP2 absorb: 3; Rin1 Abl inh: 7.9*; UHRF1 binding: 0; Rin1 Abl conf: 8.0*; GFP quencher: 2

What do the screens show for `O=C(CSc1nc2ccccc2c(=O)[nH]1)Nc1ccc(S(=O)(=O)N2CCCC2)cc1`?
LEDGF integ inh: 1; MBD2 inh: 3; TDP2 absorb: -6; Rin1 Abl inh: 8.9*; UHRF1 binding: 0; Rin1 Abl conf: 5; GFP quencher: 2

How did CC(=O)Nc1cccc(C(=O)Nc2ccccc2C(=O)O)c1 do in these assays?
LEDGF integ inh: 1; MBD2 inh: -5; TDP2 absorb: 2; Rin1 Abl inh: 17*; UHRF1 binding: 1; Rin1 Abl conf: -2; GFP quencher: 0

How did CCCCc1c(-c2ccccc2OC)ncn1Cc1ccccc1 do in these assays?
LEDGF integ inh: 2; MBD2 inh: 2; TDP2 absorb: 0; UHRF1 binding: 1

Results for COc1cccc(C(=O)c2ncc(C(F)(F)F)cc2Cl)c1 ?
LEDGF integ inh: 0; MBD2 inh: 3; TDP2 absorb: -7; Rin1 Abl inh: 13*; UHRF1 binding: 4; Rin1 Abl conf: -3; GFP quencher: 0

Results for COc1ccccc1N1CCN(Cc2ccc(O)c3ncccc23)CC1 ?
LEDGF integ inh: -7; MBD2 inh: -7; TDP2 absorb: -6; Rin1 Abl inh: 18*; UHRF1 binding: -5; Rin1 Abl conf: 3; GFP quencher: 2

Results for Cc1[nH][nH]c(=O)c1C(c1ccc(-c2ccc(Cl)c(Cl)c2)o1)c1c(C)[nH][nH]c1=O ?
LEDGF integ inh: 3; MBD2 inh: -3; TDP2 absorb: 64*; Rin1 Abl inh: 13*; UHRF1 binding: 7; Rin1 Abl conf: 4; GFP quencher: 6
